Reference: ChEMBL document CHEMBL4196009, “Novel vitexin-inspired scaffold against leukemia” (Eur J Med Chem, 2018)

Columns and labels:
[1] = tested on: THLE-2; test: Antiproliferative activity against human THLE2 cells after 72 hrs by CelTiter-Glo assay; assay type: cell-based; conditions: THLE-2, 72 h
[2] = tested on: KOPN-8; test: Antiproliferative activity against human KOPN8 cells after 72 hrs by CelTiter-Glo assay; assay type: functional, cell-based; conditions: KOPN-8, 72 h
[3] = tested on: SUP-B15; test: Antiproliferative activity against human SUP-B15 cells after 72 hrs by CelTiter-Glo assay; assay type: functional, cell-based; conditions: SUP-B15, 72 h
[4] = tested on: HepG2; test: Antiproliferative activity against human HepG2 cells after 72 hrs by CelTiter-Glo assay; assay type: functional, cell-based; conditions: HepG2, 72 h
[5] = tested on: BJ; test: Antiproliferative activity against human BJ cells after 72 hrs by CelTiter-Glo assay; assay type: cell-based
[6] = tested on: SEM cells; test: Antiproliferative activity against human SEM cells after 72 hrs by CelTiter-Glo assay; assay type: functional, cell-based
[7] = tested on: UoC-B1; test: Antiproliferative activity against human UOCB1 cells after 72 hrs by CelTiter-Glo assay; assay type: functional, cell-based; conditions: UoC-B1, 72 h
[8] = tested on: SUP-B15; test: Induction of apoptosis in human SUP-B15 cells assessed as necrotic cells at 10 uM after 24 hrs by Annexin V-FITC/propidium iodide staining-based flow cytometry (reference value: 9.2%); assay type: functional
[9] = tested on: SUP-B15; test: Induction of apoptosis in human SUP-B15 cells assessed as late apoptotic cells at 10 uM after 24 hrs by Annexin V-FITC/propidium iodide staining-based flow cytometry (reference value: 2.2%); assay type: functional
[10] = tested on: SUP-B15; test: Induction of apoptosis in human SUP-B15 cells assessed as early apoptotic cells at 10 uM after 24 hrs by Annexin V-FITC/propidium iodide staining-based flow cytometry (reference value: 0.1%); assay type: functional
[11] = tested on: SUP-B15; test: Induction of apoptosis in human SUP-B15 cells assessed as viable cells at 10 uM after 24 hrs by Annexin V-FITC/propidium iodide staining-based flow cytometry (reference value: 82.8%); assay type: functional; conditions: SUP-B15, 24 h, read-out: Activity
[12] = tested on: KOPN-8; test: Induction of apoptosis in human KOPN8 cells assessed as early apoptotic cells at 10 uM after 24 hrs by Annexin V-FITC/propidium iodide staining-based flow cytometry (reference value: 0.1%); assay type: functional
In short: (§1)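 KOPN-8 cells treated 24 h alongside a DMSO vehicle and a staurosporine (2.0 µM) positive control. Apoptosis was scored by FITC Annexin V / propidium iodide flow cytometry with quadrant gating (early, late apoptotic). DNA content was measured by PI staining to give the percentage of cells in G0/G1, S and G2/M. Groups were compared by t-test; error bars are SD.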

[13] = tested on: KOPN-8; test: Cell cycle arrest in human KOPN8 cells assessed as accumulation at S phase at 10 uM after 24 hrs by propidium iodide staining-based flow cytometry (reference value: 66.56%); assay type: functional; in short: as §1
[14] = tested on: KOPN-8; test: Induction of apoptosis in human KOPN8 cells assessed as late apoptotic cells at 10 uM after 24 hrs by Annexin V-FITC/propidium iodide staining-based flow cytometry (reference value: 9.5%); assay type: functional
In short: (§2)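 KOPN-8 cells were treated for 24 h, with a DMSO vehicle control and a staurosporine positive control. Cells were stained with FITC-Annexin V and propidium iodide and analysed by flow cytometry. Quadrant gating separated viable, early apoptotic, late apoptotic (Q2) and necrotic populations.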

[15] = tested on: KOPN-8; test: Cell cycle arrest in human KOPN8 cells assessed as accumulation at G2/M phase at 10 uM after 24 hrs by propidium iodide staining-based flow cytometry (reference value: 9.67%); assay type: functional; in short: as §1
[16] = tested on: KOPN-8; test: Induction of apoptosis in human KOPN8 cells assessed as necrotic cells at 10 uM after 24 hrs by Annexin V-FITC/propidium iodide staining-based flow cytometry (reference value: 0.2%); assay type: functional; in short: as §2
[17] = tested on: KOPN-8; test: Induction of apoptosis in human KOPN8 cells assessed as viable cells at 10 uM after 24 hrs by Annexin V-FITC/propidium iodide staining-based flow cytometry (reference value: 85.2%); assay type: functional; conditions: KOPN-8, 24 h, read-out: Activity; in short: as §2
[18] = tested on: KOPN-8; test: Cell cycle arrest in human KOPN8 cells assessed as accumulation at G0/G1 phase at 10 uM after 24 hrs by propidium iodide staining-based flow cytometry (reference value: 24.77%); assay type: functional; in short: as §1
[19] = tested on: MDA-MB-231; test: Cell cycle arrest in human MDA-MB-231 cells assessed as accumulation at G2/M phase at 2.5 uM after 24 hrs by propidium iodide staining-based flow cytometry (reference value: 9.38%); assay type: functional
[20] = tested on: KOPN-8; test: Induction of apoptosis in human KOPN8 cells assessed as late apoptotic cells at 2 uM after 24 hrs by Annexin V-FITC/propidium iodide staining-based flow cytometry (reference value: 9.5%); assay type: functional
[21] = tested on: KOPN-8; test: Induction of apoptosis in human KOPN8 cells assessed as viable cells at 2 uM after 24 hrs by Annexin V-FITC/propidium iodide staining-based flow cytometry (reference value: 85.2%); assay type: functional; conditions: KOPN-8, 24 h, read-out: Activity
[22] = tested on: MDA-MB-231; test: Cell cycle arrest in human MDA-MB-231 cells assessed as accumulation at S phase at 2.5 uM after 24 hrs by propidium iodide staining-based flow cytometry (reference value: 20.15%); assay type: functional
[23] = tested on: KOPN-8; test: Cell cycle arrest in human KOPN8 cells assessed as accumulation at G0/G1 phase at 2 uM after 24 hrs by propidium iodide staining-based flow cytometry (reference value: 24.77%); assay type: functional
[24] = tested on: KOPN-8; test: Cell cycle arrest in human KOPN8 cells assessed as accumulation at G2/M phase at 2 uM after 24 hrs by propidium iodide staining-based flow cytometry (reference value: 9.67%); assay type: functional
[25] = tested on: SUP-B15; test: Induction of apoptosis in human SUP-B15 cells assessed as necrotic cells at 2 uM after 24 hrs by Annexin V-FITC/propidium iodide staining-based flow cytometry (reference value: 9.2%); assay type: functional
[26] = tested on: KOPN-8; test: Cell cycle arrest in human KOPN8 cells assessed as accumulation at S phase at 2 uM after 24 hrs by propidium iodide staining-based flow cytometry (reference value: 66.56%); assay type: functional
[27] = tested on: SUP-B15; test: Induction of apoptosis in human SUP-B15 cells assessed as late apoptotic cells at 2 uM after 24 hrs by Annexin V-FITC/propidium iodide staining-based flow cytometry (reference value: 2.2%); assay type: functional
[28] = tested on: KOPN-8; test: Induction of apoptosis in human KOPN8 cells assessed as early apoptotic cells at 2 uM after 24 hrs by Annexin V-FITC/propidium iodide staining-based flow cytometry (reference value: 0.1%); assay type: functional
[29] = tested on: MDA-MB-231; test: Cell cycle arrest in human MDA-MB-231 cells assessed as accumulation at G0/G1 phase at 2.5 uM after 24 hrs by propidium iodide staining-based flow cytometry (reference value: 70.47%); assay type: functional
[30] = tested on: SUP-B15; test: Induction of apoptosis in human SUP-B15 cells assessed as early apoptotic cells at 2 uM after 24 hrs by Annexin V-FITC/propidium iodide staining-based flow cytometry (reference value: 0.1%); assay type: functional
[31] = tested on: SUP-B15; test: Induction of apoptosis in human SUP-B15 cells assessed as viable cells at 2 uM after 24 hrs by Annexin V-FITC/propidium iodide staining-based flow cytometry (reference value: 82.8%); assay type: functional; conditions: SUP-B15, 24 h, read-out: Activity
[32] = tested on: KOPN-8; test: Induction of apoptosis in human KOPN8 cells assessed as necrotic cells at 2 uM after 24 hrs by Annexin V-FITC/propidium iodide staining-based flow cytometry (reference value: 0.2%); assay type: functional
[33] = tested on: MDA-MB-231; test: Cell cycle arrest in human MDA-MB-231 cells assessed as accumulation at S phase at 20 uM after 24 hrs by propidium iodide staining-based flow cytometry (reference value: 20.15%); assay type: functional
[34] = tested on: MDA-MB-231; test: Cell cycle arrest in human MDA-MB-231 cells assessed as accumulation at G0/G1 phase at 20 uM after 24 hrs by propidium iodide staining-based flow cytometry (reference value: 70.47%); assay type: functional
[35] = tested on: MDA-MB-231; test: Cell cycle arrest in human MDA-MB-231 cells assessed as accumulation at G2/M phase at 20 uM after 24 hrs by propidium iodide staining-based flow cytometry (reference value: 9.38%); assay type: functional

`O=c1cc(-c2ccc(O)cc2)oc2c([C@@H]3O[C@H](CO)[C@@H](O)[C@H](O)[C@H]3O)c(O)cc(O)c12` [VITEXIN] was tested, and the EC50 [1] was 200 µM, the EC50 [2] was greater than 43.3 µM and the EC50 [3] was 50.7 µM. The EC50 [4] was greater than 43.3 µM, the EC50 [5] was greater than 86.2 µM and the EC50 [6] was greater than 43.3 µM. The EC50 [7] was greater than 43.3 µM.

Compound `COc1cc(OC)c2c(=O)cc(C(=O)N3CCN(C(=O)OC(C)(C)C)CC3)[nH]c2c1` has an Activity [8] of 11.3%, an Activity [9] of 3.2% and an EC50 [1] of 299 µM. For the same compound, the EC50 [2] was 6.73 µM, the Activity [10] was 0% and the EC50 [3] was 3.98 µM. It also gave an EC50 [4] of 11.3 µM, a viability at 10 µM [11] of 77.7% and an EC50 [5] of 13.8 µM. It also gave an Activity [12] of 0.2%, an Activity [13] of 61.36% and an Activity [14] of 24.9%. It also gave an Activity [15] of 8.86%, an EC50 [6] of 47 µM and an Activity [16] of 0.5%. It also gave a viability at 10 µM [17] of 63.7% and an Activity [18] of 29.78%.

With `CN[C@@H]1C[C@H]2O[C@@](C)([C@@H]1OC)n1c3ccccc3c3c4c(c5c6ccccc6n2c5c31)C(=O)NC4` [STAUROSPORINE] the Activity [19] was 6.8%, the Activity [20] was 74.4% and the viability at 2 µM [21] was 0.3%. The Activity [22] was 42.21%, the Activity [23] was 49.55% and the Activity [24] was 20.08%. For the same compound, the Activity [25] was 39.4%, the Activity [26] was 30.37% and the Activity [27] was 44.2%. For the same compound, the Activity [28] was 0.2%, the Activity [29] was 50.99% and the Activity [30] was 0.2%. For the same compound, the viability at 2 µM [31] was 9.8% and the Activity [32] was 0.1%.

`COc1ccc(-c2c(Br)c(=O)c3c(OC)cc(OC)cc3n2S(=O)(=O)c2ccc(OC)cc2)cc1` showed an Activity [33] of 18.2%, an EC50 [1] of 69 µM and an EC50 [2] of 2.58 µM. For the same compound, the EC50 [3] was 2.92 µM, the EC50 [4] was greater than 20 µM and the Activity [34] was 70.02%. It also gave an EC50 [5] of 49.7 µM, an EC50 [6] of 1.9 µM and an Activity [35] of 11.79%.

`COC(=O)c1cc(=O)c2cc(NC(=O)Nc3ccc(Cl)c(C(F)(F)F)c3)ccc2[nH]1` showed an Activity [8] of 16.4%, an Activity [9] of 9.3% and an EC50 [2] greater than 6.35 µM. For the same compound, the Activity [10] was 0.1%, the EC50 [3] was greater than 12.6 µM and the EC50 [4] was greater than 6.35 µM. For the same compound, the viability at 10 µM [11] was 65.5%, the EC50 [5] was greater than 12.6 µM and the Activity [12] was 0.1%. For the same compound, the Activity [13] was 48.5%, the Activity [14] was 12.3% and the Activity [15] was 11.11%. The EC50 [6] was greater than 6.35 µM, the EC50 [7] was greater than 6.35 µM and the Activity [16] was 0.3%. The viability at 10 µM [17] was 80.7% and the Activity [18] was 40.39%.
